Assay results: ChEMBL document CHEMBL1121375, “Synthesis and structure-function studies of melanocyte stimulating hormone analogues modified in the 2 and 4(7) positions: comparison of activities on frog skin melanophores and melanoma adenylate cyclase” (1980)
Square brackets hold non-standard residues; d marks the D form. Peptide text beside a SMILES is read from it. Nle = CCCC[C@H](N)C(=O)O

Tests used:
Mus musculus = species: Mus musculus; test: Relative potency using melanoma adenylate cyclase bioassay system from S-91 melanoma tumors grown in DBA/2J mice; type: functional
Procedure, shortened: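 Particulate membrane fraction from S-91 melanoma tumors; 100 μg membrane protein starts the reaction. Medium: 1 mM [α-³²P]ATP, 5 mM MgCl₂, 1 mM cAMP, 0.5 mM IBMX, 1 mM DTT, 20 mM creatine phosphate, 100 U/mL creatine phosphokinase, 10 μM GTP, 30 mM Tris-HCl pH 7.5. 10 min at 30 °C; [³²P]cAMP isolated and counted. Potency from half-maximal response relative to α-MSH.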

[1] = tested on: Melanocortin receptor (Rana berlandieri); test: Relative potency using frog skin bioassay system

Compound	Potency (Mus musculus)	Potency [1]
H-DEGPYKMEHFRWGSPPKD-OH	2.2	0.55
CCCC[C@H](NC(=O)[C@H](CO)NC(=O)[C@H](Cc1ccccc1)NC(=O)[C@H](CO)NC(C)=O)C(=O)N[C@@H](CCC(=O)O)C(=O)N[C@@H](Cc1c[nH]cn1)C(=O)N[C@@H](Cc1ccccc1)C(=O)N[C@@H](CCCN=C(N)N)C(=O)N[C@@H](Cc1c[nH]c2ccccc12)C(=O)NCC(=O)N[C@@H](CCCCN)C(=O)N1CCC[C@H]1C(=O)N[C@H](C(N)=O)C(C)C	0.9	0.82
CCCC[C@H](NC(=O)[C@H](CCCCN)NC(=O)[C@H](Cc1ccc(O)cc1)NC(=O)[C@@H]1CCCN1C(=O)CNC(=O)[C@H](CCC(=O)O)NC(=O)[C@@H](N)CC(=O)O)C(=O)N[C@@H](CCC(=O)O)C(=O)N[C@@H](Cc1c[nH]cn1)C(=O)N[C@@H](Cc1ccccc1)C(=O)N[C@@H](CCCN=C(N)N)C(=O)N[C@@H](Cc1c[nH]c2ccccc12)C(=O)NCC(=O)N[C@@H](CO)C(=O)N1CCC[C@H]1C(=O)N1CCC[C@H]1C(=O)N[C@@H](CCCCN)C(=O)N[C@@H](CC(=O)O)C(=O)O (H-DEGPYK[Nle]EHFRWGSPPKD-OH)	4.2	5.2
